Assay results: ChEMBL document CHEMBL4184148 (Bioorg Med Chem Lett, 2017)

Experiments:
[1] = molecular target: Serine/threonine-protein kinase tousled-like 2 (Homo sapiens) (UniProt Q86UE8); assay: Binding affinity to wild-type human partial length TLK2 (E424 to N749 residues) expressed in Escherichia coli BL21 at 1 uM by Kinomescan method relative to control
[2] = molecular target: LIM domain kinase 2 (Homo sapiens) (UniProt P53671); assay: Binding affinity to wild-type human full length LIMK2 (M1 to P638 residues) expressed in Escherichia coli BL21 at 1 uM by Kinomescan method relative to control
Outline: (§1)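 Run as one kinome-wide competition binding panel with each compound at a single fixed concentration. Results were plotted as a kinome-wide selectivity map.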

[3] = molecular target: Serine/threonine-protein kinase 38-like (Homo sapiens) (UniProt Q9Y2H1); assay: Binding affinity to wild-type human partial length NDR2 (N34 to E447 residues) expressed in Escherichia coli BL21 at 1 uM by Kinomescan method relative to control
[4] = molecular target: Ankyrin repeat and protein kinase domain-containing protein 1 (Homo sapiens) (UniProt Q8NFD2); assay: Binding affinity to wild-type human partial length ANKK1 (M1 to A305 residues) expressed in HEK293 cells at 1 uM by Kinomescan method relative to control; type: cell-based
Outline: (§2)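 Kinome-wide competition binding panel run by an outside provider, with each compound tested at a single concentration. Activity is read against the kinase panel.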

[5] = tested on: Phosphatidylinositol 4,5-bisphosphate 3-kinase catalytic subunit alpha isoform (Homo sapiens), P42336 [Q546K]; assay: Binding affinity to human partial length PIK3CA Q546K mutant (R108 to N1068 residues) expressed in HEK293 cells at 1 uM by Kinomescan method relative to control; type: cell-based
[6] = molecular target: Serine/threonine-protein kinase MRCK gamma (Homo sapiens) (UniProt Q6DT37); assay: Binding affinity to wild-type human partial length DMPK2 (S46 to S408 residues) expressed in Escherichia coli BL21 at 1 uM by Kinomescan method relative to control
[7] = molecular target: MAP kinase-activated protein kinase 5 (Homo sapiens) (UniProt Q8IW41); assay: Binding affinity to wild-type human partial length MAPKAPK5 (M1 to D322 residues) expressed in HEK293 cells at 1 uM by Kinomescan method relative to control; type: cell-based
[8] = molecular target: Serine/threonine-protein kinase 32B (Homo sapiens) (UniProt Q9NY57); assay: Binding affinity to wild-type human full length YANK2 (M1 to S414 residues) expressed in Escherichia coli BL21 at 1 uM by Kinomescan method relative to control; outline: as §2
[9] = molecular target: Ephrin type-B receptor 4 (Homo sapiens) (UniProt P54760); assay: Binding affinity to wild-type human partial length EPHB4 (H585 to G892 residues) expressed in Escherichia coli BL21 at 1 uM by Kinomescan method relative to control
[10] = molecular target: Ephrin type-B receptor 2 (Homo sapiens) (UniProt P29323); assay: Binding affinity to wild-type human partial length EPHB2 (I597 to L902 residues) expressed in Escherichia coli BL21 at 1 uM by Kinomescan method relative to control
[11] = molecular target: Serine/threonine-protein kinase TNNI3K (Homo sapiens) (UniProt Q59H18); assay: Binding affinity to wild-type human full length TNNI3K (M1 to S835 residues) expressed in Escherichia coli BL21 at 1 uM by Kinomescan method relative to control; outline: as §2
[12] = tested on: Epidermal growth factor receptor (Homo sapiens), P00533 [UNDEFINED MUTATION]; assay: Binding affinity to human partial length EGFR L747-E749del/A750P mutant expressed in Escherichia coli BL21 at 1 uM by Kinomescan method relative to control
[13] = molecular target: RAC-gamma serine/threonine-protein kinase (Homo sapiens) (UniProt Q9Y243); assay: Binding affinity to wild-type human partial length AKT3 expressed in Escherichia coli BL21 at 1 uM by Kinomescan method relative to control; outline: as §2
[14] = molecular target: Phosphatidylinositol 4-kinase beta (Homo sapiens) (UniProt Q9UBF8); assay: Binding affinity to wild-type human full length PIK4CB (M1 to M828 residues) expressed in HEK293 cells at 1 uM by Kinomescan method relative to control; type: cell-based; outline: as §2
[15] = molecular target: Mitogen-activated protein kinase 13 (Homo sapiens) (UniProt O15264); assay: Binding affinity to wild-type human full length p38-delta (M1 to L365 residues) expressed in Escherichia coli BL21 at 1 uM by Kinomescan method relative to control; outline: as §2
[16] = molecular target: Serine/threonine-protein kinase ULK1 (Homo sapiens) (UniProt O75385); assay: Binding affinity to wild-type human partial length ULK1 (M1 to T309 residues) expressed in HEK293 cells at 1 uM by Kinomescan method relative to control; type: cell-based
[17] = molecular target: Serine/threonine-protein kinase 38 (Homo sapiens) (UniProt Q15208); assay: Binding affinity to wild-type human partial length NDR1 (N33 to E449 residues) expressed in HEK293 cells at 1 uM by Kinomescan method relative to control; type: cell-based
[18] = molecular target: Dual specificity tyrosine-phosphorylation-regulated kinase 2 (Homo sapiens) (UniProt Q92630); assay: Binding affinity to wild-type human full length DYRK2 (M1 to S528 residues) expressed in HEK293 cells at 1 uM by Kinomescan method relative to control; type: cell-based; outline: as §1
[19] = molecular target: Mitogen-activated protein kinase kinase kinase 9 (Homo sapiens) (UniProt P80192); assay: Binding affinity to wild-type human partial length MLK1 (V88 to W426 residues) expressed in Escherichia coli BL21 at 1 uM by Kinomescan method relative to control
[20] = molecular target: Activin receptor type-2A (Homo sapiens) (UniProt P27037); assay: Binding affinity to wild-type human ACVR2A (V171 to T499 residues) expressed in Escherichia coli BL21 at 1 uM by Kinomescan method relative to control
[21] = molecular target: Dual specificity protein kinase TTK (Homo sapiens) (UniProt P33981); assay: Binding affinity to wild-type human partial length TTK (N505 to V798 residues) expressed in Escherichia coli BL21 at 1 uM by Kinomescan method relative to control
[22] = tested on: Mast/stem cell growth factor receptor Kit (Homo sapiens), P10721 [V559D,V654A]; assay: Binding affinity to human partial length KIT V559D/V654A double mutant (Y545 to D952 residues) expressed in Escherichia coli BL21 at 1 uM by Kinomescan method relative to control

Sequence of Mitogen-activated protein kinase 13 (Homo sapiens) (O15264 whole entry, the tested form may be a part): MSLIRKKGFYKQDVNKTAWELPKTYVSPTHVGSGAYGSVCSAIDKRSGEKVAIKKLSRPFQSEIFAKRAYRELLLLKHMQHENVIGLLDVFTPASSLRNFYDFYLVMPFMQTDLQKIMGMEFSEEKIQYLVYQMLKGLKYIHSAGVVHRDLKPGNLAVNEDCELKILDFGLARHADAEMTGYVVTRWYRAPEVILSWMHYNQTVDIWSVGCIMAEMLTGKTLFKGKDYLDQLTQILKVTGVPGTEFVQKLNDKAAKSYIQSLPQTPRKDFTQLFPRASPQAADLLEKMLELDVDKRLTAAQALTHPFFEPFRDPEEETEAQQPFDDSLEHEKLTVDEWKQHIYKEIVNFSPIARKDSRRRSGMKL
Sequence of Serine/threonine-protein kinase TNNI3K (Homo sapiens) (Q59H18 whole entry, the tested form may be a part): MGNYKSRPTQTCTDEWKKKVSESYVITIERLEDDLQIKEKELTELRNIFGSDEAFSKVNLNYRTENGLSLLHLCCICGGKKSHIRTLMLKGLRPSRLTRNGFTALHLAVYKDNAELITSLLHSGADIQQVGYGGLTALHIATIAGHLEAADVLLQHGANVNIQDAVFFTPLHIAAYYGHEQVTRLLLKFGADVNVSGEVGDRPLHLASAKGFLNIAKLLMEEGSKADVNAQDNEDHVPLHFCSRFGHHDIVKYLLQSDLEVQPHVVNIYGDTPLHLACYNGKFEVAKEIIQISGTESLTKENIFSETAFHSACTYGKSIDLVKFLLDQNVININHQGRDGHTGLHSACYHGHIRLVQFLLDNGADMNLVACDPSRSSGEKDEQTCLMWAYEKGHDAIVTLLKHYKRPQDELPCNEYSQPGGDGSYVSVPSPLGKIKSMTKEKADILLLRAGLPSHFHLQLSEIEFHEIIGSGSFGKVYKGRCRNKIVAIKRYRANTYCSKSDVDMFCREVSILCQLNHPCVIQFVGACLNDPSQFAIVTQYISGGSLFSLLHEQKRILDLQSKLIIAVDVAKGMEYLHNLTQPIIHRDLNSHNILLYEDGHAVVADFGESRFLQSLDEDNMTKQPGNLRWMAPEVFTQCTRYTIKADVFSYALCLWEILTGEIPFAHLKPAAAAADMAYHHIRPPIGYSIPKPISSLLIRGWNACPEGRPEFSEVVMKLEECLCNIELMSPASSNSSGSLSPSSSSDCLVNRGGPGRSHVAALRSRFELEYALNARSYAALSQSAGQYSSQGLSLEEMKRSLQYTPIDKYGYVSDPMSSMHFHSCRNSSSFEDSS
Sequence of Ankyrin repeat and protein kinase domain-containing protein 1 (Homo sapiens) (Q8NFD2 whole entry, the tested form may be a part): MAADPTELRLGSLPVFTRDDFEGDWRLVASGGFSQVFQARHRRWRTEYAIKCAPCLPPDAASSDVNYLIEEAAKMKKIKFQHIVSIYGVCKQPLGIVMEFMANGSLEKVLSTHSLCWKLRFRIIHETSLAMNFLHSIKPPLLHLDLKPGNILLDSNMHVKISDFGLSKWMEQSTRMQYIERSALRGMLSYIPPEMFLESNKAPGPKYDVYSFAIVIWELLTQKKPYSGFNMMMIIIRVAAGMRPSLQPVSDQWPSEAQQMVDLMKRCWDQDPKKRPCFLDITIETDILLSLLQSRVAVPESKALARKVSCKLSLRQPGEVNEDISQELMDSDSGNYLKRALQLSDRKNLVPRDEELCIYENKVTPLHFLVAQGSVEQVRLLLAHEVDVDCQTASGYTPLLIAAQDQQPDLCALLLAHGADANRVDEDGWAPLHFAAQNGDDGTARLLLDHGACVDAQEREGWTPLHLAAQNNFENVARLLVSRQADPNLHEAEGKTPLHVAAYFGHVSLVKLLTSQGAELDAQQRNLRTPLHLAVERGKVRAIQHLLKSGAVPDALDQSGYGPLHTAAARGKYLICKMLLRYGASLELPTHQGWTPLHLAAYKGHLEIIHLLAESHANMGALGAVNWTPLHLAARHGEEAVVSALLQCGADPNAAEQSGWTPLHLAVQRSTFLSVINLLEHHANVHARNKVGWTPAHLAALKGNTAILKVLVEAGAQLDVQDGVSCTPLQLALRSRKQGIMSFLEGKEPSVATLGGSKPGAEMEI
Sequence of Mitogen-activated protein kinase kinase kinase 9 (Homo sapiens) (P80192 whole entry, looked up, the tested form may be a part): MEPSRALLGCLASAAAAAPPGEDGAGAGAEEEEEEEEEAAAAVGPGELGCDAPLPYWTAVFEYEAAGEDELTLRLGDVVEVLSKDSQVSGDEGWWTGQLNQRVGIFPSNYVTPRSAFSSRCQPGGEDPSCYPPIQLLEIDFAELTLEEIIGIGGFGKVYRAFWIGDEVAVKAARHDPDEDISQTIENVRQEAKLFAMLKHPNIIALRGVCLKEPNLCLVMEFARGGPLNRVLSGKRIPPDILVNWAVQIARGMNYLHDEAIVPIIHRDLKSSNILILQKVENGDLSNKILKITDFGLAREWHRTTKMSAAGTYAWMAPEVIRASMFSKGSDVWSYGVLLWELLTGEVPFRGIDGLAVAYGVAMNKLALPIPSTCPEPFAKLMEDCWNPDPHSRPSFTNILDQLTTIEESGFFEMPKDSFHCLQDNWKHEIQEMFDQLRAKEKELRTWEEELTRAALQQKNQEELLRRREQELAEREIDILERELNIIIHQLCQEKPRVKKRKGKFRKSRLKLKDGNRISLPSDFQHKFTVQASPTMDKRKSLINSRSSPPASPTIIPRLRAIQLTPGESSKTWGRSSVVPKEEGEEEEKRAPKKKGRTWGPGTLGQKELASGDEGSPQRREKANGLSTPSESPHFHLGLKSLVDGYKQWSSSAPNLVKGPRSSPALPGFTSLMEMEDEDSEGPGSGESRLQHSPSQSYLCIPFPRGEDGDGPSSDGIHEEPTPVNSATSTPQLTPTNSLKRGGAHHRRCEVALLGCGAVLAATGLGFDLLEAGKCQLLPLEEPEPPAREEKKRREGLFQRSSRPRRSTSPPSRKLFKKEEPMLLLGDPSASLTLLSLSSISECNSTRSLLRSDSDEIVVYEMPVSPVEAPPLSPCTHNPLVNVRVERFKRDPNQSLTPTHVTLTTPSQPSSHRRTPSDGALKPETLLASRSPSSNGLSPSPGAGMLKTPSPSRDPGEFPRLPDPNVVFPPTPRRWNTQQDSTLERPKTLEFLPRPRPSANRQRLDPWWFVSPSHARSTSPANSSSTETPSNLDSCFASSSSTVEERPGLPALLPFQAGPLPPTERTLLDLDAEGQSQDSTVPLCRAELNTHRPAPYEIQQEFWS
Sequence of Serine/threonine-protein kinase 38-like (Homo sapiens) (Q9Y2H1 2-464 limits assumed): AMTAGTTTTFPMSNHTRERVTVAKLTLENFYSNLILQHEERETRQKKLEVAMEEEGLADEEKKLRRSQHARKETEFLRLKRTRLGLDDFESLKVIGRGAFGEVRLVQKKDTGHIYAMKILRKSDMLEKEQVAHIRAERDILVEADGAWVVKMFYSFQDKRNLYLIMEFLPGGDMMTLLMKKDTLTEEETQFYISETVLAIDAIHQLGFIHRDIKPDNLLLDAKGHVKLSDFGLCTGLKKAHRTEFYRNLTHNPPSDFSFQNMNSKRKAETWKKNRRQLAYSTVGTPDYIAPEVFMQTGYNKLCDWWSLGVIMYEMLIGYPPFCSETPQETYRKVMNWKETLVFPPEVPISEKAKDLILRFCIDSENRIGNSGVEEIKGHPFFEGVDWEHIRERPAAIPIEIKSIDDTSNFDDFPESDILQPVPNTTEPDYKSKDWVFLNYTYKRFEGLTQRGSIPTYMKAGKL
Sequence of Epidermal growth factor receptor (Homo sapiens), P00533 [UNDEFINED MUTATION] (P00533 whole entry, looked up, stated change not applied): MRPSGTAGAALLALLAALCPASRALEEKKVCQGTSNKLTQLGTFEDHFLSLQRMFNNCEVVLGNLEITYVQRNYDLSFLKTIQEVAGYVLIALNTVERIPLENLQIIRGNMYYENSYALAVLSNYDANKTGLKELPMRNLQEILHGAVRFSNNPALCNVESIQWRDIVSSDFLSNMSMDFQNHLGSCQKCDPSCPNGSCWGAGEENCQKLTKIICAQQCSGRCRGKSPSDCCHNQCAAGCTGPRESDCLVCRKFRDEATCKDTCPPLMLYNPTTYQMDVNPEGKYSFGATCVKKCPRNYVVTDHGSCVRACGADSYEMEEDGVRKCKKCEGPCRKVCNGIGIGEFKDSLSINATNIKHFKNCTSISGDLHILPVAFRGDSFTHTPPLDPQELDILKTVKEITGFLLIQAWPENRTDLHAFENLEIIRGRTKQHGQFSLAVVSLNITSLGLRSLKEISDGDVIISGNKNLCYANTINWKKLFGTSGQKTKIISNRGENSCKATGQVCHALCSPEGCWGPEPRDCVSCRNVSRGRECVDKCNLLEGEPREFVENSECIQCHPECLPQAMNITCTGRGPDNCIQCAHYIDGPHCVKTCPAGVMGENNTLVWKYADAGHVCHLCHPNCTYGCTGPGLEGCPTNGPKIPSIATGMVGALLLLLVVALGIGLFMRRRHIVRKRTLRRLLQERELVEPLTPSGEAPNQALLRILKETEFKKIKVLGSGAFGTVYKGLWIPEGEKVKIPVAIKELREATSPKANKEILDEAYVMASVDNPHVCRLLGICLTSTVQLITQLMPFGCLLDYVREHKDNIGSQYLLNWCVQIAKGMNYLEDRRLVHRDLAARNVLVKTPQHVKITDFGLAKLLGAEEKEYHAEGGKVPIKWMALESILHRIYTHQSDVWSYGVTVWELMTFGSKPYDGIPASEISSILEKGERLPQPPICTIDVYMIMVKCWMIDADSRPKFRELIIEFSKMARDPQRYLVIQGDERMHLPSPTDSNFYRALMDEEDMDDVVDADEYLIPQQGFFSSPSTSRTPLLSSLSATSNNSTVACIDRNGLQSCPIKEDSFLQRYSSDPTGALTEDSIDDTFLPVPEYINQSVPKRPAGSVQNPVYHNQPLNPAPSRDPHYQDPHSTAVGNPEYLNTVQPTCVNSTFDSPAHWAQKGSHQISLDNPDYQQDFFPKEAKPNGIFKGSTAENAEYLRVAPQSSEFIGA

Row | Compound | Activity [1] | Activity [2] | Activity [3] | Activity [4] | Activity [5] | Activity [6] | Activity [7] | Activity [8] | Activity [9] | Activity [10] | Activity [11] | Activity [12] | Activity [13] | Activity [14] | Activity [15] | Activity [16] | Activity [17] | Activity [18] | Activity [19] | Activity [20] | also measured
1 | C=CC(=O)Nc1ccc(C(=O)Nc2ccc(Nc3ncc4c(n3)N(C)c3ccc(C)cc3C(=O)N4C)cc2)cc1 | 98% | 100% | 97% | 92% | 77% | 100% | 99% | 100% | 95% | 96% | 77% | 76% | 83% | 80% | 84% | 79% | 87% | 92% | 100% | 100% | Activity [21]: 86%; Activity [22]: 91%
2 | CCC(=O)Nc1ccc(C(=O)Nc2ccc(Nc3ncc4c(n3)N(C)c3ccc(C)cc3C(=O)N4C)cc2)cc1 | 100% | 89% | 79% | 60% | 78% | 77% | 55% | 100% | 100% | 93% | 100% | 48% | 100% | 88% | 97% | 91% | 80% | 100% | 88% | 100% | Activity [21]: 87%; Activity [22]: 97%
